This note sets out measurements from ChEMBL document CHEMBL4043294, “Chemogenomic Profiling of Human and Microbial FK506-Binding Proteins” (J Med Chem, 2018).

Active and inactive are the calls of the source. The calls are words filed in the database; no cut-off is given here.

The subject of assay [1] is Legionella pneumophila. Briefly: Antibacterial activity against Legionella pneumophila Corby infected in differentiated human THP1 cells assessed as bacterial growth inhibition after 24 hrs. The format is functional. The procedure, abridged:
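THP-1 monocytes at 5 × 10^5 cells/mL were differentiated with 100 nM PMA for 2 days. L. pneumophila Corby grown 3 days on BCYE agar was added at MOI 1. After 2 h, extracellular bacteria were washed off with PBS and compound was added in medium (control 1% DMSO). At 2 and 24 h, cells were lysed with 0.1% Triton X-100 and dilutions plated on BCYE. Colonies counted after 3–4 days at 37 °C. Three independent experiments in duplicate.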

For assay [2], the system named is Plasmodium falciparum. The assay can be described thus: Antiparasitic activity against Plasmodium falciparum 3D7 infected in human RBC assessed as decrease in parasitemia after 60 hrs by Hoechst 33342 staining-based flow cytometric method. The class given is functional. As to conditions: 3D7, 60 h. The procedure, abridged: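 Sorbitol-synchronized early-stage parasites, adjusted to 1% parasitemia at 2% hematocrit. Serial dilutions of compound in DMSO (≤0.05% per well) applied in triplicate for 60 h. Cells stained with 16.2 μM Hoechst 33342 in PBS for 20 min at room temperature. Parasitemia read by flow cytometry; IC50 estimated from dose–response curves.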
For orientation: A flow cytometer gives signals particle by particle.

The target of assay [3] is Peptidyl-prolyl cis-trans isomerase FKBP1A (Homo sapiens, UniProt P62942). Briefly: Displacement of 5-(3-(4-(((5S,6S)-10-(3,5-dichlorophenylsulfonyl)-2-oxo-5-vinyl-3,10-diazabicyclo[4.3.1]decan-3-yl)methyl)-1H-1,2,3-triazol-1-yl)propylcarbamoyl)-2-(6-(dimethylamino)-3-(dimethyliminio)-3,10-dihydroanthracen-9-yl)benzoate from human FKBP12 after 30 mins by fluorescence polarization assay. In a few lines: (§1)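 Competitive fluorescence polarization against a TAMRA-labelled tracer in 20 mM NaCl, 20 mM HEPES pH 8.0, 0.002% Tween20. Ligand serially diluted 1:1 in DMSO, then diluted 50-fold into tracer-containing buffer and added to protein. Equilibrated 30 min at room temperature before polarization read. Competition curves fitted.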
Sequence of Peptidyl-prolyl cis-trans isomerase FKBP1A (P62942 whole entry): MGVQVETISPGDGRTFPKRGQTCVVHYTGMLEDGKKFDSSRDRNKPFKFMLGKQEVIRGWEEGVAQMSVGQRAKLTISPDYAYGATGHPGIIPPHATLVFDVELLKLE
For orientation: Fluorescence polarisation rises when a labelled molecule tumbles more slowly, as on binding a larger partner.

Assay [4] concerns Chlamydia pneumoniae. Briefly: Antibacterial activity against Chlamydia pneumoniae CWL029 infected in human Hep2 or HeLa cells assessed as decrease in generation of infectious elementary bodies at 10 uM after 48 hrs by immunofluorescent staining-based assay. The format is functional, cell-based. The procedure, abridged:
(§2)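 HEp-2 or HeLa cells, 3.5 × 10^4 per well in RPMI1640 with 5% FBS, nonessential amino acids and 2 mM glutamine, grown overnight at 37 °C in 5% CO2. Inhibitor added at infection (C. pneumoniae CWL029 0.2 IFU/cell; C. trachomatis serovar D 0.5 IFU/cell). Plates centrifuged at 700g for 1 h at 35 °C, then incubated 48 h. Inclusions stained with anti-chlamydial-LPS immunofluorescence and host cells counterstained with Evans Blue. Recoverable bacteria normalized to untreated controls.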

Assay [5] can be described thus: Displacement of 5-(3-(4-(((5S,6S)-10-(3,5-dichlorophenylsulfonyl)-2-oxo-5-vinyl-3,10-diazabicyclo[4.3.1]decan-3-yl)methyl)-1H-1,2,3-triazol-1-yl)propylcarbamoyl)-2-(6-(dimethylamino)-3-(dimethyliminio)-3,10-dihydroanthracen-9-yl)benzoate from Candida albicans FKBP12 after 30 mins by fluorescence polarization assay. In a few lines:
as §1

Assay [6] is described as follows: Displacement of 5-(3-(4-(((5S,6S)-10-(3,5-dichlorophenylsulfonyl)-2-oxo-5-vinyl-3,10-diazabicyclo[4.3.1]decan-3-yl)methyl)-1H-1,2,3-triazol-1-yl)propylcarbamoyl)-2-(6-(dimethylamino)-3-(dimethyliminio)-3,10-dihydroanthracen-9-yl)benzoate from Chlamydia trachomatis Mip after 30 mins by fluorescence polarization assay. The procedure, abridged:
as §1

The nature of assay [7]: Displacement of 5-(3-(4-(((5S,6S)-10-(3,5-dichlorophenylsulfonyl)-2-oxo-5-vinyl-3,10-diazabicyclo[4.3.1]decan-3-yl)methyl)-1H-1,2,3-triazol-1-yl)propylcarbamoyl)-2-(6-(dimethylamino)-3-(dimethyliminio)-3,10-dihydroanthracen-9-yl)benzoate from […] FKBP35 after 30 mins by fluorescence polarization assay. Set-up: species or system Plasmodium falciparum. The procedure, abridged: as §1

For assay [8], the target named is Outer membrane protein MIP (Legionella pneumophila, UniProt Q70YI1). The assay can be described thus: Displacement of 5-(3-(4-(((5S,6S)-10-(3,5-dichlorophenylsulfonyl)-2-oxo-5-vinyl-3,10-diazabicyclo[4.3.1]decan-3-yl)methyl)-1H-1,2,3-triazol-1-yl)propylcarbamoyl)-2-(6-(dimethylamino)-3-(dimethyliminio)-3,10-dihydroanthracen-9-yl)benzoate from Legionella pneumophila Mip after 30 mins by fluorescence polarization assay. In a few lines: as §1
Sequence of Outer membrane protein MIP (Q70YI1 21-233 limits assumed): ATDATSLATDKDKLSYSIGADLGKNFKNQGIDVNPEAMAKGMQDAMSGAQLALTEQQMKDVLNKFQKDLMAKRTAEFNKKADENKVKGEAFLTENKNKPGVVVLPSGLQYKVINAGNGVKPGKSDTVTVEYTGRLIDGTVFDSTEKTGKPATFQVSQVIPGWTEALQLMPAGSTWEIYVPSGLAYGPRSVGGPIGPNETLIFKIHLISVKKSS

Assay [9] concerns the target T1, Peptidyl-prolyl cis-trans isomerase Mip (Chlamydia pneumoniae, UniProt Q9Z7P3).
T1 sequence (Q9Z7P3 whole entry): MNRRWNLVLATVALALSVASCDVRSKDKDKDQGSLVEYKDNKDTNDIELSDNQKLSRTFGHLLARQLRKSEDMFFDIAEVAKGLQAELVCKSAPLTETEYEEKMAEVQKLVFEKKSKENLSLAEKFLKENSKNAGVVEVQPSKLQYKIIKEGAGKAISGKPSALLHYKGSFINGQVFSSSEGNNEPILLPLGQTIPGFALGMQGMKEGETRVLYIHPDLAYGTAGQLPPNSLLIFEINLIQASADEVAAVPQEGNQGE
Briefly: Displacement of 5-(3-(4-(((5S,6S)-10-(3,5-dichlorophenylsulfonyl)-2-oxo-5-vinyl-3,10-diazabicyclo[4.3.1]decan-3-yl)methyl)-1H-1,2,3-triazol-1-yl)propylcarbamoyl)-2-(6-(dimethylamino)-3-(dimethyliminio)-3,10-dihydroanthracen-9-yl)benzoate from Chlamydia pneumoniae Mip after 30 mins by fluorescence polarization assay. The procedure, abridged: as §1

Assay [10] deals with Chlamydia pneumoniae. Briefly: Antibacterial activity against Chlamydia pneumoniae CWL029 infected in human Hep2 or HeLa cells assessed as decrease in inclusion size at 10 uM after 48 hrs by immunofluorescent staining-based assay. The format is functional, cell-based. The procedure, abridged:
as §2

The test system of assay [11] is Chlamydia trachomatis. Briefly: Antibacterial activity against Chlamydia trachomatis Serovar D infected in human Hep2 or HeLa cells assessed as decrease in generation of infectious elementary bodies at 10 uM after 48 hrs by immunofluorescent staining-based assay. The format is functional, cell-based. In a few lines: as §2

Turning to `CC[C@H]1CN(CCOC)C(=O)[C@@H]2CCC[C@H]1N2S(=O)(=O)c1cc(Cl)cc(Cl)c1`, in [1], the “growth inhibition (GI)” value is “Dose-dependent effect”. Further, the half-maximal inhibitory concentration (IC50) in [2] worked out at 8.3 µM. With `C=C[C@H]1CN(CCCCOC)C(=O)[C@@H]2CCC[C@H]1N2S(=O)(=O)c1cc(Cl)cc(Cl)c1`, the inhibition constant Ki in assay [3] is 0.249 µM. In other words, the sub-micromolar range. Still for that read-out and setting: under `C=C[C@H]1CN(CCOC)C(=O)[C@@H]2CCC[C@H]1N2S(=O)(=O)c1cc(Cl)cc(Cl)c1` stands 0.0188 µM. Turning to `C=C[C@H]1CN(Cc2ccco2)C(=O)[C@@H]2CCC[C@H]1N2S(=O)(=O)c1cc(Cl)cc(Cl)c1`, the result in assay [4], in [10] and in assay [11] was Active. In addition, the Ki in assay [5] worked out at 1.49 µM; in [6], 1.82 µM; in [7], 5.22 µM; in [8], 6.59 µM; in [9] it was 0.315 µM. Turning to `C=C[C@@H]1CN(CCF)C(=O)[C@@H]2CCC[C@H]1N2S(=O)(=O)c1cc(Cl)cc(Cl)c1`, in [3], the Ki fell in the range of 0.049 to 0.08 µM.

In turn, `C=C[C@H]1CN(CCCOC)C(=O)[C@@H]2CCC[C@H]1N2S(=O)(=O)c1cc(Cl)cc(Cl)c1` yielded a Ki in assay [3] of 0.143 µM.

In assay [5], `C=C[C@H]1CN(Cc2ccccn2)C(=O)[C@@H]2CCC[C@H]1N2S(=O)(=O)c1ccc(-c2ncccn2)cc1` registered a Ki of 0.052 µM. As for `C=C[C@@H]1CN(CCN(C)C)C(=O)[C@@H]2CCC[C@H]1N2S(=O)(=O)c1cc(Cl)cc(Cl)c1`, the inhibition constant Ki in assay [3] was 0.007 to 0.025 µM. Same read-out and setting: under `C=C[C@H]1CN(CC(=O)O)C(=O)[C@@H]2CCC[C@H]1N2S(=O)(=O)c1cc(Cl)cc(Cl)c1` stands 0.007 to 0.025 µM. On the same count and under the same terms, as for `C=C[C@H]1CN(CC#N)C(=O)[C@@H]2CCC[C@H]1N2S(=O)(=O)c1cc(Cl)cc(Cl)c1`, the figure is 0.049 to 0.08 µM. The same measure, in the same setting: under `C=C[C@H]1CNC(=O)[C@@H]2CCC[C@H]1N2S(=O)(=O)c1cc(Cl)cc(Cl)c1` stands 0.049 to 0.08 µM; under `C=C[C@H]1CN(CC(=O)OCC)C(=O)[C@@H]2CCC[C@H]1N2S(=O)(=O)c1cc(Cl)cc(Cl)c1`, 0.007 to 0.025 µM; under `C=C[C@H]1CN(CCOCC)C(=O)[C@@H]2CCC[C@H]1N2S(=O)(=O)c1cc(Cl)cc(Cl)c1`, 0.0211 µM. On to `C=C[C@H]1CN(Cc2ncccc2F)C(=O)[C@@H]2CCC[C@H]1N2S(=O)(=O)c1cc(Cl)cc(Cl)c1`, for which the affinity in [3], expressed as Ki, was 0.0118 µM. Same read-out and setting: as for `C#CCN1C[C@H](C=C)[C@H]2CCC[C@@H](C1=O)N2S(=O)(=O)c1cc(Cl)cc(Cl)c1`, the figure is 0.049 to 0.08 µM; as for `C=C[C@H]1CN(CC(N)=O)C(=O)[C@@H]2CCC[C@H]1N2S(=O)(=O)c1cc(Cl)cc(Cl)c1`, 0.007 to 0.025 µM; as for `C=C[C@H]1CN(CCNC)C(=O)[C@@H]2CCC[C@H]1N2S(=O)(=O)c1cc(Cl)cc(Cl)c1`, 0.007 to 0.025 µM. Same read-out and setting: under `C=C[C@H]1CN(C)C(=O)[C@@H]2CCC[C@H]1N2S(=O)(=O)c1cc(Cl)cc(Cl)c1` stands 0.049 to 0.08 µM.

The IC50 is the concentration at which inhibition is half-maximal. By Ki is commonly meant the equilibrium dissociation constant of an inhibitor or competing ligand from its target.
